Data reported in ChEMBL document CHEMBL4431379, “Diverging Novobiocin Anti-Cancer Activity from Neuroprotective Activity through Modification of the Amide Tail” (ACS Med Chem Lett, 2016).
Active and inactive are the calls of the source. No cut-off for these calls is given here.

Tests used:
Homo sapiens [1] = species: Homo sapiens; experiment: Inhibition of Hsp90alpha/Aha1 interaction in human PC3MM2 cells assessed as remaining Hsp90alpha/Aha complex levels at 100 uM after 24 hrs by Western blot analysis (reference value: 98 to 100 %); assay type: cell-based
[2] = molecular target: T1, Heat shock protein HSP90 (Homo sapiens) (UniProt P07900+P08238); experiment: Inhibition of Hsp90 in human PC3MM2 cells assessed as suppression of firefly luciferase rematuration at 0.02 to 20 uM incubated for 1 hr by luciferase reporter gene assay; assay type: cell-based
Outline: (§1)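 Hsp90-dependent refolding of thermally denatured firefly luciferase in PC3-MM2 cells. Compounds tested from 0.02 to 20 μM.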

[3] = molecular target: T1, Heat shock protein HSP90 (Homo sapiens); experiment: Inhibition of Hsp90 in human PC3MM2 cells assessed as downregulation of Raf1 at 0.5 to 3 times IC50 after 24 hrs by Western blot analysis; assay type: cell-based
Outline: (§2)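 PC3-MM2 cells treated 24 h at a high (3 × IC50) and a low (0.5 × IC50) concentration. Hsp90 client protein levels measured by Western blot with actin as loading control.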

[4] = Antiproliferative activity against human PC3MM2 cells; assay type: functional, cell-based
Outline: (§3)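 Antiproliferative assay in SkBr3 (Her2-overexpressing breast) and PC3-MM2 (androgen-independent prostate) cancer cells. IC50 in μM given as mean ± standard deviation of at least two separate experiments, each run in triplicate.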

[5] = molecular target: T1, Heat shock protein HSP90 (Homo sapiens); experiment: Inhibition of Hsp90 in human PC3MM2 cells assessed as downregulation of Her2 at 0.5 to 3 times IC50 after 24 hrs by Western blot analysis; assay type: cell-based; outline: as §2
[6] = molecular target: T1, Heat shock protein HSP90 (Homo sapiens); experiment: Induction of Hsp90 in human PC3MM2 cells at 0.5 to 3 times IC50 after 24 hrs by Western blot analysis; assay type: cell-based; outline: as §2
Rattus norvegicus = species: Rattus norvegicus; experiment: Neuroprotective activity in rat 50B11 cells assessed as maximal respiratory capacity at 5 uM after 24 hrs in presence of oligomycin/FCCP/rotenon/antimycin by extracellular flux analysis
[7] = molecular target: T1, Heat shock protein HSP90 (Homo sapiens); experiment: Inhibition of Hsp90 in human PC3MM2 cells assessed as downregulation of Akt at 0.5 to 3 times IC50 after 24 hrs by Western blot analysis; assay type: cell-based; outline: as §2
[8] = molecular target: T1, Heat shock protein HSP90 (Homo sapiens); experiment: Induction of HSP90-mediated HSF1 expression in human PC3MM2 cells at 10 uM after 24 hrs by Western blot analysis; assay type: cell-based
Outline: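 PC3-MM2 cells exposed to 10 μM of each compound for 24 h. HSF1 measured by Western blot relative to β-actin.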

SK-BR-3 = experiment: Antiproliferative activity against human SK-BR-3 cells; assay type: functional, cell-based; outline: as §3
Homo sapiens [9] = species: Homo sapiens; experiment: Inhibition of Hsp90alpha/Aha1 interaction in human PC3MM2 cells assessed as remaining Hsp90alpha/Aha complex levels at 50 uM after 24 hrs by Western blot analysis (reference value: 98 to 100 %); assay type: cell-based
[10] = molecular target: T1, Heat shock protein HSP90 (Homo sapiens); experiment: Inhibition of Hsp90 in human PC3MM2 cells assessed as downregulation of Her2 at 100 uM after 24 hrs by Western blot analysis; assay type: cell-based
[11] = molecular target: T1, Heat shock protein HSP90 (Homo sapiens); experiment: Inhibition of Hsp90 in human PC3MM2 cells assessed as downregulation of Raf1 at 100 uM after 24 hrs by Western blot analysis; assay type: cell-based
[12] = molecular target: T1, Heat shock protein HSP90 (Homo sapiens); experiment: Inhibition of Hsp90 in human PC3MM2 cells assessed as downregulation of Akt at 100 uM after 24 hrs by Western blot analysis; assay type: cell-based
[13] = molecular target: T1, Heat shock protein HSP90 (Homo sapiens); experiment: Effect on Hsp90 in human PC3MM2 cells assessed as stimulation of firefly luciferase rematuration at 0.02 to 20 uM incubated for 1 hr by luciferase reporter gene assay; assay type: cell-based; outline: as §1
Homo sapiens [14] = species: Homo sapiens; experiment: Inhibition of Hsp90alpha/Aha1 interaction in human PC3MM2 cells assessed as remaining Hsp90alpha/Aha complex levels at 35 uM after 24 hrs by Western blot analysis (reference value: 98 to 100 %); assay type: cell-based

Row | Structure (SMILES) | remaining Hsp90alpha/Aha1 complex level (Homo sapiens [1]) | inhibition [2] | Raf1 downregulation (active/not active) [3] | IC50 [4] | Her2 downregulation (active/inactive call) [5] | Activity [6] | Activity (Rattus norvegicus) | Akt downregulation (active/not active) [7] | fold change (FC) [8] | IC50 (SK-BR-3) | Activity (Homo sapiens [9]) | inhibition [10] | inhibition [11] | inhibition [12] | Activity [13] | Activity (Homo sapiens [14])
1 | CO[C@@H]1[C@@H](O)[C@@H](O)[C@H](Oc2ccc3cc(NC(=O)C4CCCC4)c(=O)oc3c2C)OC1(C)C | 27% | Active | Active | 144 µM | Active | inactive | Active | Active | 2 | 67 µM | – | – | – | – | – | –
2 | CO[C@@H]1[C@@H](O)[C@@H](O)[C@H](Oc2ccc3cc(NC(=O)C4CCCCC4)c(=O)oc3c2C)OC1(C)C | – | Active | Active | 54.6 µM | Active | inactive | Active | Active | 1 | 46.8 µM | 22% | – | – | – | – | –
3 | CCCCC(=O)Nc1cc2ccc(O[C@@H]3OC(C)(C)[C@H](OC)[C@@H](O)[C@H]3O)c(C)c2oc1=O | 72% | inactive | – | 317 µM | – | – | Active | – | 1.5 | 118 µM | – | inactive | inactive | inactive | Active | –
4 | CCCC(=O)Nc1cc2ccc(O[C@@H]3OC(C)(C)[C@H](OC)[C@@H](O)[C@H]3O)c(C)c2oc1=O | 100% | inactive | – | 466 µM | – | – | Active | – | 1.1 | 313 µM | – | inactive | inactive | inactive | Active | –
5 | CO[C@@H]1[C@@H](O)[C@@H](O)[C@H](Oc2ccc3cc(NC(C)=O)c(=O)oc3c2C)OC1(C)C | 68 to 70% | inactive | – | > 500 µM | – | – | Active | – | 2 to 3.7 | > 900 µM | – | – | – | – | Active | –
6 | CCCCCCC(=O)Nc1cc2ccc(O[C@@H]3OC(C)(C)[C@H](OC)[C@@H](O)[C@H]3O)c(C)c2oc1=O | – | Active | Active | 34.7 µM | Active | inactive | Active | Active | 0.6 | 58.3 µM | – | – | – | – | – | 38%
7 | CO[C@@H]1[C@@H](O)[C@@H](O)[C@H](Oc2ccc3cc(NC(=O)C4CC4)c(=O)oc3c2C)OC1(C)C | 68% | – | – | > 500 µM | – | – | Active | – | 3.7 | 517 µM | – | inactive | inactive | inactive | – | –
8 | CO[C@@H]1[C@@H](O)[C@@H](O)[C@H](Oc2ccc3cc(NC(=O)C4CCC4)c(=O)oc3c2C)OC1(C)C | 54% | – | – | 284 µM | – | – | Active | – | 4 | 220 µM | – | inactive | inactive | inactive | – | –
9 | CCC(=O)Nc1cc2ccc(O[C@@H]3OC(C)(C)[C@H](OC)[C@@H](O)[C@H]3O)c(C)c2oc1=O | 86% | inactive | – | 504 µM | – | – | Active | – | 1.2 | 643 µM | – | inactive | inactive | inactive | Active | –
10 | CCCCCC(=O)Nc1cc2ccc(O[C@@H]3OC(C)(C)[C@H](OC)[C@@H](O)[C@H]3O)c(C)c2oc1=O | – | Active | Active | 53.7 µM | Active | inactive | Active | Active | 0.6 | 84 µM | 46% | – | – | – | – | –
